Laboratory results published in ChEMBL document CHEMBL2385035 (J Med Chem, 2013).

Assays:
[1] = biological target: T1, Ileal sodium/bile acid cotransporter (Homo sapiens, UniProt Q12908); assay: Inhibition of human ASBT expressed in HEK293 cells assessed as inhibition of [3H]-taurocholate uptake after 90 mins by scintillation counting analysis; type: cell-based
T1 sequence (Q12908 whole entry): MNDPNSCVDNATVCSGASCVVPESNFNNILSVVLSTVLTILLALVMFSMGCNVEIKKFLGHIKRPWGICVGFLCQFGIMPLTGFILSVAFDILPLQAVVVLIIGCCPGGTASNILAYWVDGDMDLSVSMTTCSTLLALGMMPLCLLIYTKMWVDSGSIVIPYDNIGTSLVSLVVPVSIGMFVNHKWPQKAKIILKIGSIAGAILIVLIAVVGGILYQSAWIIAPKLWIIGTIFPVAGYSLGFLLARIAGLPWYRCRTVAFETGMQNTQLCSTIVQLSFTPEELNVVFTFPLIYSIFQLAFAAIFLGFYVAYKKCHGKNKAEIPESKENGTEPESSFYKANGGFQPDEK

[2] = Apparent permeability in MDCK cells expressing MDR1 at 3 uM after 60 mins by LC-MS/MS analysis; type: ADME, cell-based, Canis lupus familiaris; details: dog
[3] = Cmax in Sprague-Dawley rat portal vein blood at 10 mg/kg, po; type: ADME, organism-based; parameters: dose 10 mg/kg, route oral
Outline: (§1)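 Fed male SD rats given a single oral gavage dose of 10 mg/kg. Maximum parent drug concentration measured in portal vein blood and in systemic blood.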

[4] = Cmax in Sprague-Dawley rat systemic blood at 10 mg/kg, po; type: ADME, organism-based; parameters: dose 10 mg/kg, route oral; outline: as §1
Mus musculus [5] = assay: In vivo inhibition of ASBT in C57BL/6J mouse assessed as increase in fecal bile acid excretion measured for 24 hrs relative to 264W94; type: functional, Feces; parameters: concentration or dose not given beside the values
Mus musculus [6] = assay: In vivo inhibition of ASBT in C57BL/6J mouse assessed as increase in fecal bile acid excretion measured for 24 hrs; type: functional; details: Feces
[7] = Drug recovery in Sprague-Dawley rat feces at 10 mg/kg, po; type: ADME, organism-based; parameters: dose 10 mg/kg, route oral; details: read-out: Drug recovery
[8] = biological target: T2, Ileal sodium/bile acid cotransporter (Rattus norvegicus, UniProt Q62633); assay: Inhibition of rat ASBT expressed in HEK293 cells assessed as inhibition of [3H]-taurocholate uptake after 90 mins by scintillation counting analysis; type: cell-based
T2 sequence (Q62633 whole entry): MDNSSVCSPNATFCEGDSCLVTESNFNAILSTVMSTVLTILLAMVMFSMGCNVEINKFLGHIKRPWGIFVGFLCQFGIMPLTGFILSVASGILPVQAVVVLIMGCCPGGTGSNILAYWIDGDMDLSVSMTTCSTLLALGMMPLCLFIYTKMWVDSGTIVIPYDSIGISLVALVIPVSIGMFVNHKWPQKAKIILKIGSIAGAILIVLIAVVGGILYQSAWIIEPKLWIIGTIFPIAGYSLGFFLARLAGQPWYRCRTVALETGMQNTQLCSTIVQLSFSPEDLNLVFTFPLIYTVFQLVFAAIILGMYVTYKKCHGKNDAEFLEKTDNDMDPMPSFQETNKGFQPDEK

[9] = biological target: T3, Ileal sodium/bile acid cotransporter (Mus musculus, UniProt P70172); assay: Inhibition of mouse ASBT expressed in HEK293 cells assessed as inhibition of [3H]-taurocholate uptake after 90 mins by scintillation counting analysis; type: cell-based
T3 sequence (P70172 whole entry): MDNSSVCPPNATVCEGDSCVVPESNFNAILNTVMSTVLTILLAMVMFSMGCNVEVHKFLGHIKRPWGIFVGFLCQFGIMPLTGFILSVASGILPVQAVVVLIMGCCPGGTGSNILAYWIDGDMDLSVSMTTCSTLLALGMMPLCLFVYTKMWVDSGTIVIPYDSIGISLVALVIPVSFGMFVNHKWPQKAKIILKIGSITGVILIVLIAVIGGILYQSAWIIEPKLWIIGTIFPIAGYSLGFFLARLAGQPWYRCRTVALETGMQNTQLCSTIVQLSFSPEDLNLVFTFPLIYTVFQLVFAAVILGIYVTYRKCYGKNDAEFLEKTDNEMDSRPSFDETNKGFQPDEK

[10] = Half life in Sprague-Dawley rat intestine at 10 mg/kg, po; type: ADME, organism-based; parameters: dose 10 mg/kg, route oral

| Structure (SMILES) | IC50 [1] [µM] | Papp at 1 h, 3 µM [2] [×10⁻⁶ cm/s] | Cmax [3] [ng/mL] | Cmax [4] [ng/mL] | other results |
| --- | --- | --- | --- | --- | --- |
| CCCC[C@]1(CC)CS(=O)(=O)c2cc(OCP(=O)(O)O)c(OC)cc2[C@@H](c2ccccc2)N1 | 0.9 | – | – | – | – |
| CCCC[C@]1(CC)CS(=O)(=O)c2cc(OCCCS(=O)(=O)O)c(OC)cc2[C@@H](c2ccccc2)N1 | 0.05 | 0.8 | 289 | 1 | – |
| CCCC[C@]1(CC)CS(=O)(=O)c2cc(CCCS(=O)(=O)O)c(OC)cc2[C@@H](c2ccccc2)N1 | – | 0.7 | – | – | – |
| CCCC[C@]1(CC)CS(=O)(=O)c2cc(CNC(=O)CP(=O)(O)O)c(OC)cc2[C@@H](c2ccccc2)N1 | – | 0.3 | – | – | – |
| CCCC[C@]1(CC)CS(=O)(=O)c2cc(CNC(=O)CNC(CC(=O)O)CC(=O)O)c(OC)cc2[C@@H](c2ccccc2)N1 | > 3 | – | – | – | – |
| CCCC[C@]1(CC)CS(=O)(=O)c2cc(CCC(=O)O)c(OC)cc2[C@@H](c2ccccc2)N1 | – | 38.3 | – | – | – |
| CCCC[C@]1(CC)CS(=O)(=O)c2cc(OCCS(=O)(=O)O)c(OC)cc2[C@@H](c2ccccc2)N1 | 0.004 | 1.2 | 220 | 7 | – |
| CCCC[C@]1(CC)CS(=O)(=O)c2cc(CN(C)CCC(=O)O)c(OC)cc2[C@@H](c2ccccc2)N1 | 0.367 | – | – | – | – |
| CCCC[C@]1(CC)CS(=O)(=O)c2cc(CNCP(=O)(O)O)c(OC)cc2[C@@H](c2ccccc2)N1 | > 3 | – | – | – | – |
| CCCC[C@]1(CC)CS(=O)(=O)c2cc(CNC(=O)CS(=O)(=O)O)c(OC)cc2[C@@H](c2ccccc2)N1 | – | 1.9 | 122 | 26 | – |
| CCCC[C@]1(CC)CS(=O)(=O)c2cc(CN3CCC[C@H]3C(=O)O)c(OC)cc2[C@@H](c2ccccc2)N1 | > 3 | – | – | – | – |
| CCCC[C@]1(CC)CS(=O)(=O)c2cc(CN[C@H](CC(=O)O)C(=O)O)c(OC)cc2[C@@H](c2ccccc2)N1 | – | 0.7 | 11 | 1 | Efficacy (Mus musculus [5]): 70%; ED50 (Mus musculus [6]): > 1 mg/kg; dose excreted [7]: 100% |
| CCCC[C@]1(CC)CS(=O)(=O)c2cc(C(=O)NCS(=O)(=O)O)c(OC)cc2[C@@H](c2ccccc2)N1 | – | 0.7 | 92 | 4 | – |
| CCCC[C@]1(CC)CS(=O)(=O)c2cc(CS(=O)(=O)O)c(OC)cc2[C@@H](c2ccccc2)N1 | – | 0.9 | 170 | 3 | – |
| CCCC[C@]1(CC)CS(=O)(=O)c2cc(CCC(=O)NCS(=O)(=O)O)c(OC)cc2[C@@H](c2ccccc2)N1 | – | 0.7 | – | – | – |
| CCCC[C@]1(CC)CS(=O)(=O)c2cc(OCC(=O)O)c(OC)cc2[C@@H](c2ccccc2)N1 | 0.034 | 1 | 1460 | 26 | – |
| CCCC[C@]1(CC)CS(=O)(=O)c2cc(C(CC(=O)O)CC(=O)O)c(OC)cc2[C@@H](c2ccccc2)N1 | > 3 | 0.5 | 333 | 19 | – |
| CCCC[C@]1(CC)CS(=O)(=O)c2cc(OCCP(=O)(O)O)c(OC)cc2[C@@H](c2ccccc2)N1 | 0.044 | 0.8 | 82 | 16 | – |

| Structure (SMILES) | IC50 [1] [µM] | Papp at 1 h, 3 µM [2] [×10⁻⁶ cm/s] | Cmax [3] [ng/mL] | Cmax [4] [ng/mL] | other results |
| --- | --- | --- | --- | --- | --- |
| CCCC[C@]1(CC)CS(=O)(=O)c2cc(CNC(=O)C(=O)O)c(OC)cc2[C@@H](c2ccccc2)N1 | – | – | 87 | – | – |
| CCCC[C@]1(CC)CS(=O)(=O)c2cc(CN[C@@H](CC(=O)O)C(=O)O)c(OC)cc2[C@@H](c2ccccc2)N1 | – | 0.6 | 93 | 1 | – |
| CCCC[C@]1(CC)CS(=O)(=O)c2cc(CNCCS(=O)(=O)O)c(OC)cc2[C@@H](c2ccccc2)N1 | – | 1 | 7 | – | Efficacy (Mus musculus [5]): 73%; ED50 (Mus musculus [6]): 2.7 mg/kg; IC50 [8]: 0.0023 µM; dose excreted [7]: 100%; IC50 [9]: 0.0009 µM; half-life [10]: > 12 h |
| CCCC[C@]1(CC)CS(=O)(=O)c2cc(CCC(=O)NC(CC(=O)O)CC(=O)O)c(OC)cc2[C@@H](c2ccccc2)N1 | > 3 | – | – | – | – |
| CCCC[C@]1(CC)CS(=O)(=O)c2cc(C(=O)NCCS(=O)(=O)O)c(OC)cc2[C@@H](c2ccccc2)N1 | – | 0.4 | 132 | 38 | – |
| CCCC[C@]1(CC)CS(=O)(=O)c2cc(OCCCC(=O)O)c(OC)cc2[C@@H](c2ccccc2)N1 | 0.013 | 30.3 | – | – | – |
| CCCC[C@]1(CC)CS(=O)(=O)c2cc(CN(CC(=O)O)CC(=O)O)c(OC)cc2[C@@H](c2ccccc2)N1 | 0.245 | 0.4 | 56 | 43 | – |
| CCCC[C@]1(CC)CS(=O)(=O)c2cc(CCCC(=O)O)c(OC)cc2[C@@H](c2ccccc2)N1 | – | 34.2 | – | – | – |
| CCCC[C@]1(CC)CS(=O)(=O)c2cc(CCP(=O)(O)O)c(OC)cc2[C@@H](c2ccccc2)N1 | – | 1.2 | – | – | – |
| CCCC[C@]1(CC)CS(=O)(=O)c2cc(CN(CP(=O)(O)O)CP(=O)(O)O)c(OC)cc2[C@@H](c2ccccc2)N1 | > 3 | – | – | – | – |
| CCCC[C@]1(CC)CS(=O)(=O)c2cc(CN(CCS(=O)(=O)O)CCS(=O)(=O)O)c(OC)cc2[C@@H](c2ccccc2)N1 | – | 0.8 | – | – | – |
| CCCC[C@]1(CC)CS(=O)(=O)c2cc(OCCCP(=O)(O)O)c(OC)cc2[C@@H](c2ccccc2)N1 | 0.133 | 1 | 260 | 7 | – |
| CCCC[C@]1(CC)CS(=O)(=O)c2cc(CCCP(=O)(O)O)c(OC)cc2[C@@H](c2ccccc2)N1 | – | 0.7 | – | – | – |
| CCCC[C@]1(CC)CS(=O)(=O)c2cc(C(=O)NCC(C)(C)C(=O)O)c(OC)cc2[C@@H](c2ccccc2)N1 | – | 4.3 | – | – | – |
| CCCC[C@]1(CC)CS(=O)(=O)c2cc(CN[C@@H](CO)C(=O)O)c(OC)cc2[C@@H](c2ccccc2)N1 | – | 0.5 | 12 | 24 | Efficacy (Mus musculus [5]): 47%; ED50 (Mus musculus [6]): 0.012 mg/kg; dose excreted [7]: 63%; half-life [10]: 8 h |
| CCCC[C@]1(CC)CS(=O)(=O)c2cc(CN(C)CC(=O)O)c(OC)cc2[C@@H](c2ccccc2)N1 | – | 1 | 224 | 1 | – |
| CCCC[C@]1(CC)CS(=O)(=O)c2cc(CCC(=O)NCC(=O)O)c(OC)cc2[C@@H](c2ccccc2)N1 | – | 1.2 | – | – | – |
